A selection: hits, their analogues and other compounds. The true share with any hit is near 2.9%.
TRPC4 potent: TRPC4 (mouse) allosteric potentiation | HEK293 TRPC4beta/mu-opioid, DAMGO EC20, Fluo-4 Ca2+ flux; hits give high values | B-score at 10 µM | Q9QUQ5 | 310,000 compounds, 0.42% hits;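 active means B-score of calcium response area above 5 SD of library B-scores, with initial fluorescence ratio within 5 SD of library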
Target sequence (Q9QUQ5 whole entry, looked up): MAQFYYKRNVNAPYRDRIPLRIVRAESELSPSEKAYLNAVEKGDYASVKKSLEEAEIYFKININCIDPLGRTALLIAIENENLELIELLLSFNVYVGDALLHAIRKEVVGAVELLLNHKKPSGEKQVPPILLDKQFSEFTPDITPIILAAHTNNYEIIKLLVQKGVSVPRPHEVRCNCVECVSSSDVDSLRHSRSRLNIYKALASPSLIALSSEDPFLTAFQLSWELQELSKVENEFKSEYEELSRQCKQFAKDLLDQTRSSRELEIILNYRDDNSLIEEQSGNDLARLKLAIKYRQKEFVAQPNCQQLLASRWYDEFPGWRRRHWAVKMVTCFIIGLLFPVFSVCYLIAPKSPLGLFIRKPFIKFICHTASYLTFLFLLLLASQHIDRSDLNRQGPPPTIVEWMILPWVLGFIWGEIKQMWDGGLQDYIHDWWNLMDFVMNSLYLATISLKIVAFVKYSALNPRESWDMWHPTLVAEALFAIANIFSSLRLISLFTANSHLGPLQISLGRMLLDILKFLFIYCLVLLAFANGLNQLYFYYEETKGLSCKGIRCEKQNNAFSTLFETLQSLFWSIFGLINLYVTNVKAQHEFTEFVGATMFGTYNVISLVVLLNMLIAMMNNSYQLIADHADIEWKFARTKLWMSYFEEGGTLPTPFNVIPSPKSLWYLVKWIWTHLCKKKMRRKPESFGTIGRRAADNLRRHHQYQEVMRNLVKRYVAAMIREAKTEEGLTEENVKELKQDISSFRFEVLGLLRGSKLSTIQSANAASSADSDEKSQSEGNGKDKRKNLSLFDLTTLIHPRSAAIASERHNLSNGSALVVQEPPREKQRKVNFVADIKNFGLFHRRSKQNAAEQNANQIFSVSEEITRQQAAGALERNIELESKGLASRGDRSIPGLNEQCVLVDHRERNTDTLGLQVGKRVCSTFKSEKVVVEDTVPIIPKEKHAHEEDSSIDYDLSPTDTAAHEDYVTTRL
Kir21 block: blocks the mouse Kir2.1 inward-rectifier potassium channel. P35561. HEK293-Kir2.1, FluxOR thallium flux fluorescence; hits give low values. B-score at 10 µM. 310,000 compounds, 0.85% hits. AID 1672;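 active means fluorescence ratio B-score at or below minus 3 SD of library scores, with starting-brightness B-score within 2 SD, cut at about -4.2 in these data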;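 further: channel flux triggered by added potassium and thallium sulfate stimulus; B-score of peak minus minimum fluorescence over baseline after thallium stimulus; more negative B-score means stronger Kir2.1 block with less thallium influx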
TRPC6 inhibitor: blocks the mouse TRPC6 cation channel; 310,000 compounds, 1.1% hits; B-score at 10 µM; Q61143; AID 2553; HEK293-TRPC6, membrane potential dye, ACh-evoked depolarization; hits give low values;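 active means B-score under library mean minus 3 SD, initial fluorescence not abnormally high, positive integrated signal ratio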;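 further: B-score derived from integrated fluorescence ratio over the kinetic read; more negative B-score means stronger inhibition of depolarization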
TRPC4 inh: blocks the mouse TRPC4 cation channel; HEK293 TRPC4beta/mu-opioid, DAMGO-evoked Fluo4 calcium flux; hits give low values; B-score at 10 µM; 300,000 compounds, 0.39% hits; AID 2247;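 active means B-score over 3 SD under the library average, no early fluorescence shift, positive overall ratio signal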
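Assay system: HEK293 cells with stable TRPC4beta plus mu-opioid receptor expression; Probe or stimulus: DAMGO in two steps, submaximal then maximal; Dosing: single-point compound dosing; Measured by: Fluo4 calcium-dye fluorescence, kinetic read; Read-out basis: B score from integrated Fluo4 fluorescence ratio.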
TRPC6 activator: activates the mouse TRPC6 cation channel; Q61143; HEK293-TRPC6 membrane potential dye fluorescence; hits give high values; B-score at 10 µM; 310,000 compounds, 0.13% hits; AID 2550;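 active means B-score of the integrated fluorescence ratio above library mean plus 3 SD, and starting fluorescence ratio within library mean plus 5 SD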;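 further: higher score means more depolarization so channel activation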
TRPC4 act: TRPC4 (mouse) channel activation; 310,000 compounds, 0.49% hits; B-score at 10 µM; Q9QUQ5; HEK293 TRPC4beta/mu-opioid, Fluo4 calcium fluorescence; hits give high values; AID 2237;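 active means B-score above 5 SD of library B-scores, and initial fluorescence ratio not above library mean plus 5 SD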;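 further: positive B-score marks a calcium rise read as TRPC4 activation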
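Technique: kinetic Fluo4 calcium fluorescence; Test system: TRPC4beta and mu-opioid receptor HEK293 stable cells; Measure: B-scored integrated calcium fluorescence ratio; Benchmarks: low control buffer alone, high control maximal DAMGO; Schedule: 45 min room-temperature Fluo4 loading, 110 s read.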
Each line names hits and unclear results; the compound was inactive in the other large screens.

O=C(CN1CCN(c2ncccn2)CC1)NCc1ccc2c(c1)OCO2	none
CC(C)NS(=O)(=O)c1ccc(NC(=O)C(C)Oc2ccc(C(=O)c3ccccc3)cc2)cc1 (configuration not stated)	TRPC4 potent 44
CC(/C=N/NC(=O)c1cccc(F)c1)=C\c1ccccc1	none
Cc1ccc(CN2CCC(c3nc4ccc(Cl)cc4[nH]3)CC2)cc1	Kir21 block -10
CCOc1ccccc1OCCN1CCC(Cc2ccccc2)CC1	none
Cc1cc(NS(=O)(=O)c2ccc(NC(=O)COc3ccc(Cl)c(C)c3)cc2)no1	TRPC4 inh -6
Cc1ccc(-c2cc(-c3ccccc3)nc(N)c2C#N)o1	none
O=C(O)CN1C(=O)Nc2ccc(Br)cc2C1c1ccccc1 (configuration not stated)	none
COc1cc(NS(=O)(=O)c2ccc(NC(=S)NC(=O)c3sc4ccccc4c3Cl)cc2)nc(OC)n1	none
CC1CCN(CCCNS(=O)(=O)c2cc(Br)cc3c2N(C(=O)C2CC2)CC3)CC1	TRPC4 act 105
COC(=O)CS(=O)(=O)c1cc(Br)cc2c1N(C(C)=O)CC2	none
CC(=O)N1CCN(c2ccc(NC(=O)c3ccc(Cl)cc3)cc2)CC1	none
COc1cccc(NC(=S)NN2C(C)CCCC2C)c1 (configuration not stated)	TRPC4 potent 11
NC(=O)c1nsc(C(=O)N(Cc2ccco2)C(C(=O)NC2CCCC2)c2ccc(O)cc2)c1N (configuration not stated)	TRPC4 inh -5
COc1ccccc1CNCC(c1ccccc1)c1ccccc1	Kir21 block -8.48, TRPC4 inh -6
O=S(=O)(c1ccc(Cl)cc1Br)N1CCCCC1	TRPC4 potent 17
CCC1=NN(C(=O)COc2ccccc2)C(O)(c2ccncc2)C1 (configuration not stated)	none
Cc1ccccc1/C=N/N1C(=O)CSC1=S	none
Nc1ccc(O)c(-c2nc3ccccc3s2)c1	none
O=C(CSCc1ccc(Br)cc1)NCCc1ccccc1	Kir21 block -4.8
O=S(=O)(c1ccccc1)N1CCN(C/C=C/c2ccccc2)CC1	TRPC4 inh -6
Fc1ccc(C(c2nnnn2Cc2ccco2)N2CCN(C3CCCCC3)CC2)cc1 (configuration not stated)	TRPC4 act 196
O=C(C1=C(c2ccccc2)C(=O)c2ccccc2C1=O)c1ccccc1	none
CCOc1cc(CNc2ccc(O)cc2)ccc1OCc1ccc(Cl)cc1Cl	none
COc1cc(S(=O)(=O)N2CCN(Cc3ccccc3)CC2)ccc1Br	TRPC4 potent 10
Oc1cccc(Nc2nc(NCC3CCCO3)c3ccccc3n2)c1 (configuration not stated)	Kir21 block -8.07
OC1(c2cccs2)CN(c2ccc(Cl)cc2)C2=[N+]1CCCS2 (configuration not stated)	none
Cc1oc(C)c(C(N)=O)c1C(N)=O	none
CC(C)N1C(=O)C(O)(C2COC(C)(C)CC2=O)c2ccccc21 (configuration not stated)	none
Cc1ccc(/C=N/N2CCN(c3ccccn3)CC2)cc1	none
CCCCCCc1c(O)nc(SCCN(C)C)[nH]c1=O	TRPC4 act 65
CCn1c(CNc2ccc(Cl)cc2)nnc1SCc1ccc(Cl)cc1	Kir21 block -5
OCC1(Cc2ccc(F)cc2F)CCCN(Cc2ccc(Cl)cc2)C1 (configuration not stated)	Kir21 block -9.4
O=C(Nc1cccc(-c2cccc(F)c2)c1)C1CCN(Cc2ccco2)CC1	Kir21 block -4.91
C/C=C(/C)C(=O)O[C@@H]1c2cc(OC)c(OC)c(OC)c2-c2c(cc3c(c2OC)OCO3)C[C@H](C)[C@]1(C)O	TRPC4 potent 16 (no result: TRPC4 inh)
CCCCCn1c(=NC(=O)c2ccco2)c(C(=O)OCC)cc2c(=O)n3ccccc3nc21	none
CC(C)C[C@H]1CN=C(Nc2ccccc2)N1CCCC1CCCCC1	none
Cc1ccc(NC(=O)Nc2cccc([N+](=O)[O-])c2)nc1	TRPC4 potent 19
CCC(C(=O)NC1CCCC1)N(C(=O)Cn1nnc(-c2ccc(C)o2)n1)c1cccc(OC)c1 (configuration not stated)	none
O=C(CSc1ccc(Cl)cc1)N1N=CCC1c1ccccc1 (configuration not stated)	Kir21 block -6.08
S=C(NCCc1cnc[nH]1)NC1CCCC1	TRPC4 act 98
O=c1c2c(nc3c(-c4ccc(Cl)cc4)c[nH]n13)CCC2	none
Cc1ccc2cc(C#N)c(N3CCCC3)nc2c1C	none
Cc1ccc(C(C)C)c(OCCCN2CCc3ccccc3C2)c1	Kir21 block -9.02
CN(C)CC(C)(C)CNC(=O)C1CCN(CCCc2ccccc2)CC1	none
Cc1ccc(C)c2[nH]c(=O)c(C(c3nnnn3C3CCCC3)N3CCOCC3)cc12 (configuration not stated)	TRPC4 potent 23
COC(=O)NCC(c1ccc2c(c1)OCO2)N1CCN(c2ccccc2)CC1 (configuration not stated)	TRPC4 act 169
NC1=NC[C@H](c2ccccc2)N1CCCCC1CCCCC1	Kir21 block -6.74
Cc1onc(-c2ccccc2)c1C(=O)NNC(=S)NC(=O)c1ccc2c(c1)OCO2	TRPC4 act 79
CCn1c(SC/C=C/c2ccccc2)nnc1-c1cccs1	Kir21 block -7.8
CCOC(=O)c1c(NC(=O)c2cccs2)sc(C)c1CC	none
C=CCNC(=O)CSc1ncc2c(n1)-c1c(csc1SC)CC2	none
CN(C)C(CNC(=O)c1ccc2ccccc2c1)c1ccco1 (configuration not stated)	TRPC4 act 68
CCCC(=O)Nc1ccc(C(=O)NNC(=S)NC(=O)c2cccs2)cc1	none
CCCCN(CCCC)S(=O)(=O)c1ccc2oc(C(=O)N3CCOCC3)c(C)c2c1	Kir21 block -4.8
COc1ccccc1CNCC(O)Cn1c2ccccc2c2ccccc21 (configuration not stated)	Kir21 block -13.3, TRPC4 act 80
O=C(C1CCN(S(=O)(=O)c2cccs2)CC1)N(c1ccccn1)C1CCCCC1	none
CCN(CC)CCNC(=O)C1CCN(S(=O)(=O)c2c(C)noc2/C=C/c2ccccc2F)CC1	Kir21 block -4.6

Screening data (PubChem BioAssay)
